Three compounds from ChEMBL document CHEMBL4808161, “Structure-Activity Relationship Study of Amidobenzimidazole Analogues Leading to Potent and Systemically Administrable Stimulator of Interferon Gene (STING) Agonists” (J Med Chem, 2021) can be followed below.

Series [1] deals with T1, Stimulator of interferon genes protein (Homo sapiens, UniProt Q86WV6). In words: Inhibition of [3H]-cGAMP binding to STING (unknown origin).
The nature of series [2]: Solubility of the compound. It is filed as physicochemical.
Series [3] has as its target T1, Stimulator of interferon genes protein. In words: Activation of STING in human THP1-Dual cells assessed as increase in TBK1/IRF3 phosphorylation measured after 4 hrs by Western blot analysis. It is filed as cell-based. The note with it: filed as activator, dose 3.3-30 µM. The gist of the method: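 THP1-Dual cells (8 × 10⁵/well) treated at 3.3, 10 and 30 μM for 4 h, then lysed in SDS sample buffer and boiled. Lysates run on 10% SDS-PAGE and transferred to nitrocellulose. Blots probed for TBK1, phospho-TBK1 Ser172, IRF3, phospho-IRF3 Ser396 and GAPDH, with HRP secondaries and ECL detection.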
(In general: A western blot detects proteins with antibodies after separation by electrophoresis.)

The target in series [4] is T2, Stimulator of interferon genes protein (Mus musculus) (UniProt Q3TBT3).
T2 sequence (whole entry): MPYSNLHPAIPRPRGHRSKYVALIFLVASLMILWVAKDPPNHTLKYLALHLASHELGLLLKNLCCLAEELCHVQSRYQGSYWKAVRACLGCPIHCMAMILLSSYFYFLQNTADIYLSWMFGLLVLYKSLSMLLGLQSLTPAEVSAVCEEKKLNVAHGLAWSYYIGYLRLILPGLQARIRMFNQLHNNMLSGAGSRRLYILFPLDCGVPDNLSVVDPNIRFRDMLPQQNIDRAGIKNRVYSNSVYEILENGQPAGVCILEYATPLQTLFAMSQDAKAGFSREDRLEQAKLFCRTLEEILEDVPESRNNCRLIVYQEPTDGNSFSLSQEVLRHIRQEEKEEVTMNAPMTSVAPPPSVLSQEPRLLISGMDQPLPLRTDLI
In words: Activation of mouse STING expressed in RAW-Lucia ISG cells at 50 uM incubated for 24 hrs by QUANTI-Luc luciferase reporter gene assay relative to control. As to conditions: filed as activator. (In a reporter assay the amount or activity of a reporter protein is the signal.)

The species entered for series [5] is Homo sapiens. In words: Binding affinity to human STING 293Q mutant assessed as thermal stability by measuring melting temperature […] differential scanning fluorimetry (reference value: 46.25 degreeC). As to conditions: filed as activator. In short, it runs like this:
(§1)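 Thermal shift by DSF: 5 μM STING protein, 50 μM compound and 10× SYPRO Orange in 10 mM HEPES pH 7.5, 150 mM NaCl. Samples heated from 30 to 80 °C at 0.5 °C/min. Tm taken as the temperature of median fluorescence between onset and maximum; n = 3.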

In series [6] the test system is Stimulator of interferon genes protein (Homo sapiens), Q86WV6 [UNDEFINED MUTATION]. In words: Binding affinity to human STING R232 mutant assessed as thermal stability by measuring melting temperature […] differential scanning fluorimetry (reference value: 38.75 degreeC). As to conditions: filed as activator. In short, it runs like this:
as §1
For orientation: In DSF a fluorescence change marks the thermal transition of the protein.

For series [7], the target named is T1, Stimulator of interferon genes protein. In words: Activation of STING in human THP1-Dual cells assessed as increase in IFNbeta secretion at 10 uM measured after 24 hrs by ELISA. The class given is cell-based. As to conditions: filed as activator. The gist of the method:
(§2)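 THP1-Dual cells seeded at 10⁵ cells/well and treated for 24 h. Human IP-10 and IFN-β in supernatant quantified by ELISA kits. Concentration (pg/mL) derived from a standard curve.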

Series [8] is filed under the species Homo sapiens. In words: Binding affinity to human STING H232 mutant assessed as thermal stability by measuring melting temperature […] differential scanning fluorimetry (reference value: 39.5 degreeC). The note with it: filed as activator. The gist of the method: as §1
Series [9] deals with T1, Stimulator of interferon genes protein. In words: Activation of STING in human THP1-Dual cells assessed as increase in IP-10 secretion at 0.01 to 10 uM measured after 24 hrs by ELISA. The class given is cell-based. As to conditions: filed as activator, dose 0.01-10 µM. In short, it runs like this: as §2
The species named for another series is Mus musculus. In words: Binding affinity to mouse STING mR231 mutant assessed as thermal stability by measuring melting temperature […] differential scanning fluorimetry (reference value: 42 degreeC). As to conditions: filed as activator. In short, it runs like this: as §1
Series [10] has as its target T1, Stimulator of interferon genes protein. In words: Activation of STING in human THP1-Dual cells assessed as induction of NF-KB signaling at 0.005 to 10 uM measured after 24 hrs by Quanti-Blue reagent based assay. It is filed as cell-based. The note with it: filed as activator, dose 0.005-10 µM. In short, it runs like this:
(§3)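 THP1-Dual cells (1 × 10⁵/well) treated for 24 h. Supernatant (20 μL) incubated 1 h at 37 °C with QUANTI-Blue, then absorbance read at 650 nm. Fold change calculated relative to vehicle control.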

The target is the same in series [11]. In words: Activation of human STING (139 to 379 residues) expressed in THP1-Blue ISG cells at 10 uM incubated for 24 hrs by quanti-blue SEAP reporter gene assay relative to control. The class given is cell-based. As to conditions: filed as activator. The gist of the method:
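THP1-Blue-ISG cells (1 × 10⁵/well) treated for 24 h; single-concentration screen at 10 μM. SEAP ISG reporter in 20 μL supernatant read with QUANTI-Blue at 650 nm. Activation given as fold over control, averaging at least two experiments.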

Series [12] deals with Stimulator of interferon genes protein (Homo sapiens), Q86WV6 [R71H,G230A,R293Q]. In words: Binding affinity to human STING HAQ mutant assessed as thermal stability by measuring melting temperature […] differential scanning fluorimetry (reference value: 37.25 degreeC). As to conditions: filed as activator. In short, it runs like this: as §1
Another series relates to 4T1. In words: Antitumor activity against mouse 4T1 cells […] in orthotopic BALB/c mouse assessed as tumor regression at 10 mg/kg, iv administered on day 1,4 and 7 post inoculation. The class given is functional, organism-based. As to conditions: time 7.0 day. In short, it runs like this:
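BALB/c mice bearing orthotopic 4T1 tumors (5 × 10⁵ cells in the breast fat pad; n = 5) dosed iv at 10 mg/kg on days 1, 4 and 7 once tumors reached about 50–100 mm³. Tumor volume calculated as (a × b²)/2 and, with body weight, measured twice weekly.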

For series [13], the target named is T1, Stimulator of interferon genes protein. In words: Activation of STING in human THP1-Dual cells assessed as induction of ISG signaling at 0.005 to 10 uM measured after 24 hrs by Quanti-Blue reagent based assay. It is filed as cell-based. The note with it: filed as activator, dose 0.005-10 µM. The gist of the method: as §3
The nature of series [14]: Toxicity in orthotopic BALB/c mouse co-inoculated with mouse 4T1 […] cells assessed as weight loss at 10 mg/kg, iv administered on day 1,4 and 7 post inoculation. It is filed as organism-based. The note with it: in vivo, 168 h, time 7 day. In short, it runs like this:
(§4)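 BALB/c mice received 5 × 10⁵ 4T1 cells into the breast fat pad (orthotopic), with n = 5. Dosing began when tumours reached about 50−100 mm³: 10 mg/kg iv on days 1, 4 and 7, against a vehicle group. Body weight and tumour volume were recorded twice weekly, with tolerance and survival followed after each injection.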

Series [15] can be described thus: Observed AUCinfinity in rat at 1 mg/kg, iv. The class given is ADME, organism-based. On the set-up: time infinity, route intravenous, dose 1 mg/kg. As to conditions: in vivo.
Series [16] in a line: Observed volume of distribution at steady state in rat at 1 mg/kg, iv. It is filed as ADME, organism-based. As to conditions: in vivo, read-out: Vdss.
Series [17] deals with T3, Stimulator of interferon genes protein (Mus musculus, UniProt Q3TBT3).
T3 sequence (Q3TBT3 whole entry): T2 sequence (whole entry)
In words: Activation of mouse STING expressed in RAW-Lucia ISG cells incubated for 24 hrs by secreted luciferase reporter gene assay.

The nature of series [18]: Half life in rat at 1 mg/kg, iv. The note with it: in vivo. The class given is ADME, organism-based.
The target in series [19] is T1, Stimulator of interferon genes protein. In words: Activation of human STING expressed in THP1-Dual cells incubated for 24 hrs by secreted luciferase reporter gene assay.
A short description of series [20]: AUClast in rat at 1 mg/kg, iv. On the set-up: time 0 - last, route intravenous, dose 1 mg/kg. It is filed as ADME, organism-based. The note with it: in vivo.
Series [21] is described as follows: Toxicity in orthotopic BALB/c mouse co-inoculated with mouse 4T1 […] cells assessed as drug tolerance at 10 mg/kg, iv administered on day 1,4 and 7 post inoculation. As to conditions: in vivo, 168 h, time 7 day. It is filed as organism-based. The gist of the method:
as §4

A short description of series [22]: Observed clearance in rat at 1 mg/kg, iv. The note with it: in vivo. It is filed as ADME, organism-based.
Series [23] in a line: Observed MRT infinity in rat at 1 mg/kg, iv. The class given is ADME, organism-based. As to conditions: in vivo.
Series [24] has as its target T1, Stimulator of interferon genes protein. In words: Binding affinity to 6His-tagged human STING measured after 3 hrs by HTRF assay.

Activity calls are given as the source filed them. The rule behind the calls is not given here.

T1 sequence (Q86WV6 whole entry): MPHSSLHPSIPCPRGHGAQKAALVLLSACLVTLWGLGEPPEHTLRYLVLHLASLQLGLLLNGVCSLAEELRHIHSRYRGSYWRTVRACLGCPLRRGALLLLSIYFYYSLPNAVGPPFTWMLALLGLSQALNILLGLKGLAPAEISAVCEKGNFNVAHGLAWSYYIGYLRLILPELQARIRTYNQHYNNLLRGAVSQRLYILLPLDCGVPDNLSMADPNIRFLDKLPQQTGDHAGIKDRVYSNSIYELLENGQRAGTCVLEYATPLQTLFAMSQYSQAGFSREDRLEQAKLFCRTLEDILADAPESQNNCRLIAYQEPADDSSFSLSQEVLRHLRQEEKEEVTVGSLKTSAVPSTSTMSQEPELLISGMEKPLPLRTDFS
Chain of Stimulator of interferon genes protein (Homo sapiens), Q86WV6 [UNDEFINED MUTATION] (Q86WV6 whole entry, looked up, change not shown): as the sequence (Q86WV6 whole entry) above
Chain of Stimulator of interferon genes protein (Homo sapiens), Q86WV6 [R71H,G230A,R293Q] (Q86WV6 whole entry R71H/G230A/R293Q): as the sequence (Q86WV6 whole entry) above, with R71H, G230A, R293Q counted along it

As a reminder, the IC50 is the point on the concentration scale where inhibition reaches its midpoint. A lower IC50 goes with inhibition by little substance. Turning to `CCn1nc(C)cc1C(=O)/N=c1\[nH]c2cc(C(=O)O)ccc2n1C[C@@H](O)c1ccccc1`, the IC50 in series [1] turned out to be 14 µM.

As usually defined, the solubility is the dissolved amount per volume that the medium holds. Higher therefore signals much dissolved substance. The compound `CCn1nc(C)cc1C(=O)/N=c1\[nH]c2cc(C(N)=O)cc(OC)c2n1C/C=C/Cn1/c(=N/C(=O)c2cc(C)nn2CC)[nH]c2cc(C(N)=O)cc(OCCCN3CCOCC3)c21.Cl.Cl.Cl` yielded a solubility in series [2] of 3230 µg/mL. The Activity result in [3] was “Dose-Dependent Effect”. The results for the fold change (FC) in series [4] and in series [11] were 8.11 and 26, respectively. Moreover, the Tm in the series listed under Homo sapiens [5] came out at 49 °C; in series [6] it was 48.5 °C; in the series listed under Homo sapiens [8], 50.2 °C; in the series listed under Mus musculus it was 55.5 °C; in series [12], 48.8 °C. Further, the result (in series [7]; in series [9]; in [10]; in the series on 4T1; in series [13]) was Active.

As a reminder, the AUC(0-inf) is the area under the concentration-time curve extrapolated to infinity. Higher therefore signals more exposure. What is called EC50 is the concentration that produces a half-maximal response. Read a high EC50 as a need for much substance. The term half-life denotes the time in which the quantity being followed falls by half. One may read the AUC(0-t) as exposure summed from dosing to a finite time, without extrapolation to infinity. Read a high AUC(0-t) as more exposure. Broadly, the clearance is the rate of elimination divided by the concentration. For orientation: MRT inf means the average time that molecules of a dose stay in the body. As for `CCn1nc(C)cc1C(=O)/N=c1\[nH]c2cc(-c3ncn[nH]3)cc(OC)c2n1C/C=C/Cn1/c(=N/C(=O)c2cc(C)nn2CC)[nH]c2cc(C(N)=O)cc(OCCCN3CCOCC3)c21`, the values for the Activity entry in [14] and in series [21] were “Toxic” and “Non-Toxic”, respectively. The compound further came in with an AUC(0-inf) in series [15] of 705 ng·h/mL. In series [16], the Vd is 0.722 L/kg. Besides, the half-maximal effective concentration (EC50) turned out to be 39.5 µM in [17], 0.24 µM in [19] and 0.0062 µM in series [24]. The compound also showed a half-life in series [18] of 41.8 min. The compound also came in with an AUC(0-t) in [20] of 678 ng·h/mL. In [22], this compound displayed a clearance of 23.9 mL/min/kg. This compound registered an MRT inf in [23] of 30.2 min.
